The inhibition is the share of the control response that was lost under treatment.

Structures are written as SMILES. The source made the active and inactive calls. No cut-off for these calls is given here. Non-standard residues stand in square brackets, D forms with d. Residues, ends and D or L forms follow the SMILES beside them. ξ: configuration not given here. *: point of attachment. Phe(4-guanidino) = N=C(N)Nc1ccc(C[C@H](N)C(=O)O)cc1; Oic(3aξ,7aξ) = O=C(O)[C@@H]1CC2CCCCC2N1; Phe(4-F) = N[C@@H](Cc1ccc(F)cc1)C(=O)O; ACC = NC(=O)Cc1cc(=O)oc2cc(N*)ccc12; Met(O) = CS(=O)CC[C@H](N)C(=O)O; Tic = O=C(O)[C@@H]1Cc2ccccc2CN1; X1 = Clc1cccc(Cl)c1C*

The target in test [1] is T1, Granzyme A (Homo sapiens) (UniProt P12544).
T1 sequence (whole entry): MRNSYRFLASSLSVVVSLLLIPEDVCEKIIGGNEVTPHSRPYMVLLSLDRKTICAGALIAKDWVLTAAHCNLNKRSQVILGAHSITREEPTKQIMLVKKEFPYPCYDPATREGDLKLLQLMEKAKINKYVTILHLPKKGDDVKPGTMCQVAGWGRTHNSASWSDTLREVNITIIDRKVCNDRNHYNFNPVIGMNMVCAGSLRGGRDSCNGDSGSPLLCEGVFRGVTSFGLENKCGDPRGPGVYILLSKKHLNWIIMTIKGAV
The experiment in a line: Substrate activity at Granzyme A (unknown origin) expressed in Pichia pastoris incubated for 30 mins by fluorescence based assay.

For test [2], the target named is T2, Granzyme K (Homo sapiens) (UniProt P49863).
T2 sequence (whole entry): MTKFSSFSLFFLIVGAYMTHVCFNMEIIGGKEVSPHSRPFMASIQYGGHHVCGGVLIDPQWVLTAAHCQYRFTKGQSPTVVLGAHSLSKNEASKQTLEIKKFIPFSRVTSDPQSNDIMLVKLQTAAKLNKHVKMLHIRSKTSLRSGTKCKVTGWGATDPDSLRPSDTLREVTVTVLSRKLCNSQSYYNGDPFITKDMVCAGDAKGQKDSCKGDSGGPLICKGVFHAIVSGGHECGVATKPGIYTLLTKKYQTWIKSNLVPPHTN
The experiment in a line: Substrate activity at Granzyme K (unknown origin) expressed in Pichia pastoris assessed as compound hydrolysis at 200 uM incubated for 30 mins by fluorescence based assay relative to control. Set-up: scale not given: the % may be the effect or the level left.

Test [3] deals with Granzyme B (Homo sapiens) (UniProt P10144). The experiment in a line: Substrate activity at Granzyme B (unknown origin) expressed in Pichia pastoris assessed as compound hydrolysis at 200 uM incubated for 30 mins by fluorescence based assay relative to control.
In test [4] the target is T3, Granzyme M (Homo sapiens) (UniProt P51124).
T3 sequence (whole entry): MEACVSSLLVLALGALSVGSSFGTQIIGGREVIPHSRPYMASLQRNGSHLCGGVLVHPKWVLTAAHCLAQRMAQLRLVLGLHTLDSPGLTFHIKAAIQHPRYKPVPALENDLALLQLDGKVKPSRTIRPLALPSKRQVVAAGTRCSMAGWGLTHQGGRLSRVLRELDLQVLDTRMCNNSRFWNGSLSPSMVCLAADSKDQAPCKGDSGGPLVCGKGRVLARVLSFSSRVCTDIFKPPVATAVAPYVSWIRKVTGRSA
The experiment in a line: Inhibition of Granzyme M (unknown origin) expressed in Pichia pastoris using Ac-Lys-Val-Pro-Leu-ACC substrate by spectrofluorometry relative to control. The note with it: concentration not given here. The gist of the method: (§1)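 Each enzyme preincubated 30 min at 37 °C with 10 μM compound, then its matched ACC substrate added (SK15 for GrA, GrKref, GrBref, Ac-KVPL-ACC for GrM, and the PR3 and hNE substrates). Enzyme levels: GrK 488 nM, GrB 18 nM, GrM 74 nM, hNE 3.3 nM, PR3 3.4 nM. Reference substrates at 200 μM. Fluorescence read at 355/460 nm; residual activity relative to an untreated enzyme control.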

In test [5] the target is Granzyme B (Homo sapiens) (UniProt P10144). The test can be described thus: Inhibition of Granzyme B (unknown origin) expressed in Pichia pastoris using GrBref substrate by spectrofluorometry relative to control. The note with it: concentration not given here. The method in brief: as §1
Test [6] concerns the target T4, Myeloblastin (Homo sapiens) (UniProt P24158).
T4 sequence (whole entry): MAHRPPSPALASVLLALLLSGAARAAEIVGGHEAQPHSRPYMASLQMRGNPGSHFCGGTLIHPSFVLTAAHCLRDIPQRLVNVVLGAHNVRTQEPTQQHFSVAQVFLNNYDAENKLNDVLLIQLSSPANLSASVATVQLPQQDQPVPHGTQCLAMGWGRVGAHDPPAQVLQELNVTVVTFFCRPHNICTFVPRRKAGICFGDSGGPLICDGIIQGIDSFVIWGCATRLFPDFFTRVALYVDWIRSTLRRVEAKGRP
The experiment in a line: Inhibition of PR3 (unknown origin) expressed in Pichia pastoris using Ac-Glu(O-Bzl)-Lys(Ac)-Hyp(Bzl)-Nva-ACC substrate by spectrofluorometry relative to control. The note with it: concentration not given here. The gist of the method:
as §1

Test [7] has as its target T1, Granzyme A (Homo sapiens). The experiment in a line: Inhibition of Granzyme A (unknown origin) expressed in Pichia pastoris using SK15 substrate by spectrofluorometry relative to control. As to conditions: concentration not given here. The method in brief: as §1
Test [8] concerns the target T2, Granzyme K (Homo sapiens). The experiment in a line: Inhibition of Granzyme K (unknown origin) expressed in Pichia pastoris using GrKref substrate by spectrofluorometry relative to control. The note with it: concentration not given here. The gist of the method: as §1
For test [9], the target named is T1, Granzyme A (Homo sapiens). The test can be described thus: Inhibition of Granzyme A (unknown origin) expressed in Pichia pastoris assessed as second- order inhibition rate constant (Kobs/I ratio) pre-incubated with SK15 substrate for 15 mins before enzyme addition by spectrofluorometry. The method in brief: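 Recombinant GrA at 350 nM, pre-warmed at 37 °C, added to SK15 substrate that had been preincubated 15 min at 37 °C with varied inhibitor or probe (inhibitor range 714–333 nM, SK15 10 μM). Tris/NaCl/CaCl2/Tween-20 buffer, pH 7.5. AMC-type fluorescence at 355/460 nm under pseudo-first-order conditions to give kobs/I. Mean of at least three experiments with standard deviation.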

The target of test [10] is T5, Neutrophil elastase (Homo sapiens) (UniProt P08246).
T5 sequence (whole entry): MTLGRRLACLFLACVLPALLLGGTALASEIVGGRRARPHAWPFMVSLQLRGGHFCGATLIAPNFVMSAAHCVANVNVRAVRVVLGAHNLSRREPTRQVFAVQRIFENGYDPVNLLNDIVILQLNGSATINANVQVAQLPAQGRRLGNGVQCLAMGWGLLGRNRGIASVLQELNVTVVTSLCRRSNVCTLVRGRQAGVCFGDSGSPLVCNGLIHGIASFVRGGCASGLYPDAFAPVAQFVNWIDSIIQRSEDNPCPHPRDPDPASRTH
The experiment in a line: Inhibition of human neutrophil elastase expressed in Pichia pastoris using Ac-Arg(NO)2-Glu(Bzl)-Oic-Abu-ACC substrate by spectrofluorometry relative to control. The note with it: concentration not given here. The gist of the method:
as §1

Granzyme B (Homo sapiens), sequence (P10144 whole entry): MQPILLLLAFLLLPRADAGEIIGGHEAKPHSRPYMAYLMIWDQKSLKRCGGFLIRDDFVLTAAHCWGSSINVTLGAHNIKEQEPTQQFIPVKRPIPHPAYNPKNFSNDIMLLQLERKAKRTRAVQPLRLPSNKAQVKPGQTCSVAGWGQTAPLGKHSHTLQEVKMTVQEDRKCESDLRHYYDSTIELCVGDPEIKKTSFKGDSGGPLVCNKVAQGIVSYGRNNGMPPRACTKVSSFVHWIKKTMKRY

As to `CC(=O)N[C@@H](CC[S+](C)[O-])C(=O)NCC(=O)N1CC(OCc2ccccc2)C[C@H]1C(=O)N[C@@H](CCCNC(=N)N)C(=O)Nc1ccc2c(CC(N)=O)cc(=O)oc2c1` (some centres not stated), the result in test [1] was Active.

In the case of `CC(=O)N[C@@H](CC[S+](C)[O-])C(=O)NCC(=O)N1CC(OCc2ccccc2)C[C@H]1C(=O)N[C@@H](Cc1ccc(NC(=N)N)cc1)C(=O)Nc1ccc2c(CC(N)=O)cc(=O)oc2c1` (some centres not stated), the outcome in [1] was Active. For `CC[C@H](C)[C@H](NC(C)=O)C(=O)NCC(=O)N1C2CCCCC2C[C@H]1C(=O)N[C@@H](Cc1ccc(NC(=N)N)cc1)C(=O)Nc1ccc2c(CC(N)=O)cc(=O)oc2c1` (some centres not stated) (Ac-IG[Oic(3aξ,7aξ)][Phe(4-guanidino)]-{ACC}), in test [1], the result was Active. Take `CC(=O)N[C@@H](CC[S+](C)[O-])C(=O)NCC(=O)N[C@@H](Cc1ccc(OCc2c(Cl)cccc2Cl)cc1)C(=O)N[C@@H](Cc1ccc(NC(=N)N)cc1)C(=O)Nc1ccc2c(CC(N)=O)cc(=O)oc2c1` (some centres not stated) (Ac-[Met(O)]GY(X1)[Phe(4-guanidino)]-{ACC}): the result in [1] was Active. For `CC(=O)N1Cc2ccccc2C[C@H]1C(=O)NCC(=O)N1C2CCCCC2C[C@H]1C(=O)N[C@@H](CCCNC(=N)N)C(=O)Nc1ccc2c(CC(N)=O)cc(=O)oc2c1` (stereo partly drawn) (Ac-[Tic]G[Oic(3aξ,7aξ)]R-{ACC}), the Activity in [2] is 20%. The outcome in test [3] was inactive. With `CC(=O)N1Cc2ccccc2C[C@H]1C(=O)N[C@@H](CCc1nc2ccccc2s1)C(=O)N1C2CCCCC2C[C@H]1C(=O)N[C@@H](Cc1ccc(NC(=N)N)cc1)C(=O)Nc1ccc2c(CC(N)=O)cc(=O)oc2c1` (some centres not stated), in test [1], the outcome was Active. Take `CC(=O)N[C@@H](CC[S+](C)[O-])C(=O)NCC(=O)N[C@@H](Cc1ccc(OCc2c(Cl)cccc2Cl)cc1)C(=O)N[C@@H](CCCNC(=N)N)C(=O)Nc1ccc2c(CC(N)=O)cc(=O)oc2c1` (stereo partly drawn) (Ac-[Met(O)]GY(X1)R-{ACC}): the outcome in test [1] was Active. Take `COC(=O)CCC(=O)N1Cc2ccccc2C[C@H]1C(=O)NCC(=O)N1C2CCCCC2C[C@H]1C(=O)NC(CCCNC(=N)N)P(=O)(Oc1ccccc1)Oc1ccccc1` (some centres not stated): the inhibition in [4], in test [5], in test [6], in test [7], in test [8] and in test [10] was under 20% throughout. The Ratio in test [9] amounted to 171000 s⁻¹ M⁻¹. Turning to `CC(=O)N1Cc2ccccc2C[C@H]1C(=O)NC(CCc1nc2ccccc2s1)C(=O)N1C2CCCCC2C[C@H]1C(=O)N[C@@H](CCCNC(=N)N)C(=O)Nc1ccc2c(CC(N)=O)cc(=O)oc2c1` (some centres not stated), the result in [1] was Active. Still for that read-out and setting: the same measure for `CC(=O)N[C@@H](CC[S+](C)[O-])C(=O)NCC(=O)N[C@@H](Cc1ccc(F)cc1)C(=O)N[C@@H](CCCNC(=N)N)C(=O)Nc1ccc2c(CC(N)=O)cc(=O)oc2c1` (stereo partly drawn) (Ac-[Met(O)]G[Phe(4-F)]R-{ACC}): “Active”.

In the case of `CC(=O)N[C@@H](CC[S+](C)[O-])C(=O)NCC(=O)N[C@@H](Cc1ccc(F)cc1)C(=O)N[C@@H](Cc1ccc(NC(=N)N)cc1)C(=O)Nc1ccc2c(CC(N)=O)cc(=O)oc2c1` (some centres not stated) (Ac-[Met(O)]G[Phe(4-F)][Phe(4-guanidino)]-{ACC}), in [1], the result was Active. The same measure, in the same setting: the same measure for `CC(=O)N1Cc2ccccc2C[C@H]1C(=O)NCC(=O)N1C2CCCCC2C[C@H]1C(=O)N[C@@H](Cc1ccc(NC(=N)N)cc1)C(=O)Nc1ccc2c(CC(N)=O)cc(=O)oc2c1` (some centres not stated) (Ac-[Tic]G[Oic(3aξ,7aξ)][Phe(4-guanidino)]-{ACC}): “Active”. Regarding `CC[C@H](C)[C@H](NC(C)=O)C(=O)NCC(=O)N1C2CCCCC2C[C@H]1C(=O)N[C@@H](CCCNC(=N)N)C(=O)Nc1ccc2c(CC(N)=O)cc(=O)oc2c1` (stereo partly drawn) (Ac-IG[Oic(3aξ,7aξ)]R-{ACC}), the result in test [1] and in test [3] was Active.

Regarding `CC(=O)N[C@@H](CC[S+](C)[O-])C(=O)NCC(=O)N1CC(OCc2ccccc2)C[C@H]1C(=O)Nc1cccc(C(=O)Nc2ccc3c(CC(N)=O)cc(=O)oc3c2)c1` (some centres not stated), the outcome in test [3] was Active.

Source of the values: ChEMBL document CHEMBL4342470, “Detection of Active Granzyme A in NK92 Cells with Fluorescent Activity-Based Probe” (J Med Chem, 2020).
